Experimental data from the EternaBench riboswitch data.

Test system: MS2 coat protein
Assay: apparent Kd, MS2 coat protein; higher = weaker binding; RNA-MaP array; FMN 200 µM where present
Summary of the method: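 Stalled E. coli RNA polymerase transcribed the designs on Illumina sequencing-chip clusters. SNAP-549-labelled MS2 coat protein was titrated from 0.7 or 1.5 nM, doubling to 3 µM, without and then with constant ligand, in 100 mM Tris-HCl pH 7.5, 80 mM KCl, 4 mM MgCl2, BSA, DTT, yeast tRNA and Tween-20. Per-cluster binding curves were fitted to green signal normalised to red-channel RNA signal and control-cluster median Fmax. The apparent Kd is the median of the filtered fits.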

[1] = designed as: OFF switch for flavin mononucleotide, no ligand
[2] = ligand present: flavin mononucleotide, designed as: OFF switch for flavin mononucleotide
[3] = designed as: ON switch for flavin mononucleotide, no ligand
[4] = ligand present: flavin mononucleotide, designed as: ON switch for flavin mononucleotide

Sequence	apparent Kd [1] [nM]	apparent Kd [2] [nM]	apparent Kd [3] [nM]	apparent Kd [4] [nM]
UCGGGCAACCGAAAUAGGACGGCUGAGGAUAUGACAUGAGGAUCACCCAUGUACAGGGCCACAGGUCAGAAGGCAGCCUUUUGG	161	36.5	–	–
UCGUGAAGGACAGGAUAUGGACAUGAGGAUCACCCAUGUACAUGGGAAUAUAUACUGAAUUUGUACUAGAAGGGUUACAUAAAC	30.9	19.8	–	–
UCGUGGUCAGGAUAUACAUGAGGAUCACCCAUGUAAAAGAGCAUUAAGGAGAGACUACGUAGAAGGGACAAAUU	51.6	47.2	–	–
UCGUUGUCAGGAUAUCGUGUAUACAACGUUAGUUCUAUGUGCGAGAAGGGACAUGAGGAUCACCCAUGUUACGU	69.2	213	–	–
UCGUUGUCAGGAUAUCGUUAAUUUAAUUGUUUGUAUUAGUUCGAGAAGGGACAUGAGGAUCACCCAUGUUUGUU	57.2	154	–	–
UCGUUUAUACAAGGAUAUCAAUUAUAGCUAAAUUCAACAUGAGGAUCACCCAUGUAACUAUGGAGUGAGAAGGUGUAAUGGCUU	–	–	116	310
UCUACGCGAAUCCAGAUGGAUAGCACAUGAGGAUCACCCAUGUAGGAUAUGCUACACAAAGUGUAGCAGAAGGACAAGCGUAGA	28.3	32.3	–	–
UCUAGACCGACAGGAUAUCAUGGCUGGAUAUAGUACAUGAGGAUCACCCAUGUCGGCUAGAGCGAUGAGAAGGGUCGGUUGCUC	–	–	414	87.3
UCUCGGUGUUCAGGAUAUGCAUCAAGGUUGUACGCAGAAGGGAACAUGAGGAUCACCCAUGUGUCCGAGCUGGGACGAGGGACG	37.9	188	–	–
UCUGCCGCCGUGAGGAUAUGCCCAAACAAAAGCGGGCAGAAGGCACAUGAGGAUCACCCAUGUCCCGCGGUUUU	18.5	37	–	–
UCUGGUCGAGGAUAUGCAAUCGUGCUUCGGCACGUAAGAUCACAUGAGGAUCACCCAUGUAGAAGGCGACCAGA	22.3	78.3	–	–
UCUUUGUUUGUGAGGAUAUCGAUAAAAUGGAUUGUCGAGAAGGCACAUGAGGAUCACCCAUGUGUGGGACAGCA	22.3	74.9	–	–
UCUUUGUUUGUGAGGAUAUCGGUGGGAUGGGUUGUCGAGAAGGCACAUGAGGAUCACCCAUGUGUGGGACAGCA	15.3	15.2	–	–
UGAAAUCAUGUAGGAUAUGCAUGGCGAAGCUACGCAGAAGGACAUGAGGAUCACCCAUGUUCUAGCUACCGAGUUCGGUGGCAA	21.3	127	–	–
UGACGGAGCAGAGGAUAUACAUGAGGAUCACCCAUGUAAAUGAAAGAUAGCAGCAAAGCUGCAAUGUAGAAGGCUGCUCCGUCA	29.8	84.9	–	–
UGAGCCUCGUGAGGAUAUACAUGAGGAUCACCCAUGUAAUAAAGUGAACGGAGGAAACUCCGAAUGUAGAAGGUACGAGGCUCA	10.1	44.2	–	–
UGAGCUUCAGGAUAUAUAUGGCGACCGUGAGGUCGAAGGUUACAUGAGGAUCACCCAUGUAGAAGGGAAGUUCU	34.5	187	–	–
UGAGUCUGCUGAGGAUAUUGCUCGUGCGUACAUGAGGAUCACCCAUGUGUCUUGAUCCUCUUCUGCAAGAAGGCAGCUCUCUCU	775	444	–	–
UGAGUGCGUGUUAGGAUAUGGUUUGGUGUUUCGGGCUAGAAGGGACAUGAGGAUCACCCAUGUAAUUGGCGGGU	253	250	–	–
UGAUAACAUGUAGGAUAUCCAGCAUUGACCAUCGGAGAAGGACAUGAGGAUCACCCAUGUACCGAUACAAUGGGAUAAGGGAAU	16.1	18.6	–	–
UGAUAACAUGUAGGAUAUGCAGCAUUGACCACUGCAGAAGGACAUGAGGAUCACCCAUGUACCGAUACUAUGGGAUCACGCAAU	24.3	87.4	–	–
UGAUAGAGCCUAGGAUAUUCGGAUCUACUACAAGGAGAAGGAGGUAGUCGGUGACGAACAUGAGGAUCACCCAUGUCGUCCUUC	67.8	69.9	–	–
UGAUAGGACAGAGGAUAUACAUGCUAGAGAUACUAGCUAAAUUUCCUCACAUGAGGAUCACCCAUGUAGAAGGCUGUCCUAUCU	19.4	378	–	–
UGAUAGGACAGAGGAUAUACGGAUAGGAUCUACUAUCAAACAGGUCCUACAUGAGGAUCACCCAUGUAGAAGGCUGUCCUAUCU	22.9	111	–	–
UGAUAGGACAGAGGAUAUACGGAUAGGAUCUACUAUCUUCCUCAAAUAACAUGAGGAUCACCCAUGUAGAAGGCUGUCCUAUCU	126	887	–	–
UGAUAGGACAGAGGAUAUACGGCUAGGAGAUACUAGCCACUAUUCCUCACAUGAGGAUCACCCAUGUAGAAGGCUGUCCUAUCU	16.4	119	–	–
UGAUAGGACAGAGGAUAUACGUGCUAGAGAUACUAGCAAAAUUAAAUAACAUGAGGAUCACCCAUGUAGAAGGCUGUCCUAUCU	5.01	7.01	–	–
UGAUAGGACAGAGGAUAUACGUGCUAGAGAUACUAGCAAAGUUUCCUCACAUGAGGAUCACCCAUGUAGAAGGCUGUCCUAUCU	24.9	521	–	–

Sequence	apparent Kd [1] [nM]	apparent Kd [2] [nM]	apparent Kd [3] [nM]	apparent Kd [4] [nM]
UGAUCGAAAGAUCAUAGAUUCUGCUAGGAUAUGCAGAAGUUUCGAUUUACAUGAGGAUCACCCAUGUAGAAGGAGUAGAGUCUA	6.12	6.54	–	–
UGAUCGAGAGAUCUUAGAUUCUGGUAGGAUAUACAUUAUGUAAAAUUUACAUGAGGAUCACCCAUGUAGAAGGACUAGAGUCUA	6.19	14.8	–	–
UGAUCGAGAGAUCUUAGAUUCUGGUAGGAUAUACAUUUAAAACGCUUUACAUGAGGAUCACCCAUGUAGAAGGACUAGAGUCUA	6.68	7.5	–	–
UGAUCUAUGUAGAAGGCCCAUAUCUAUAUUUAGGGAGGAUAUACAUGAGGAUCACCCAUGUGUAGAGCUGGUGGACUGGUCAGC	92.8	234	–	–
UGAUCUUACAUGAGGAUCACCCAUGUAGACCAGUAACUAACCAGAAGGCACGUAGAGUAAAACAGUGAGGAUAUGGAUGACAUA	–	–	6.66	5.5
UGAUCUUGAGUCAGGAUAUGCUGGUUUUUUUUUUAGCAGAAGGGACAUGAGGAUCACCCAUGUUCUCACUUUUU	16.1	20.2	–	–
UGCAUGGUAGGAUAUACGGAGCAUUAGGGUUUGUUGUGUGGACAUGAGGAUCACCCAUGUAGAAGGGCCGUGCU	42.8	65.2	–	–
UGCAUGUAGGAGAAGGAGGACUUCAUGAGGAUCACCCAUGUGUUAGGACUUAGGAUAUUUGACGACAUGAGGAUCACCCAUGUG	–	–	80.1	71.9
UGCAUGUGAGGAUAUGUGUACUGUCUUUUGUUUAGAUGUACACAGAAGGCACAUGAGGAUCACCCAUGUAGUAC	126	27.8	–	–
UGCAUGUUAGGAUAUGUUGUUGCGGGCGUACGCUCUCGACCACAGAAGGAACAUGAGGAUCACCCAUGUACCUC	20.3	88.8	–	–
UGCCUACAUGAGGAUCACCCAUGUGAGGAUAUCCUGCGAGGAUCAAAAGAUCCUCGUGGGAGAAGGCGCUUGGA	18.9	32.3	–	–
UGCGGUAGAGGAUAUACGUAGAAGUAGAUUCAUGUAAAACUACAUGAGGAUCACCCAUGUAGAAGGCUAUCGCU	22.9	230	–	–
UGCGUGUUAGGAUAUCCGCCAAAGACCGACGGUGGAACGCAGGAGAAGGAACAUGAGGAUCACCCAUGUGGGAA	88.1	34.3	–	–
UGCGUGUUAGGAUAUGCCAGCGCUACCUAAGGUAGGCUGUGGUAGAAGGAACAUGAGGAUCACCCAUGUAGGAG	111	483	–	–
UGCUACCUAGGAUAUACAUGAGGAUCACCCAUGUGAUUCGGUGGCGCGAUCCUUGAAAGUAGAAGGAGGAGCAA	38.4	27.4	–	–
UGCUAGGACCUAGGAUAUCCUGGGUUGGUGGUGCUUGAUGACCGGACAUGAGGAUCACCCAUGUAGGAGAAGGAGGUUGUUAAG	61.2	100	–	–
UGCUAGGAUGGGUCUAAUGGACCUCAGGAUAUGCUUGUACAUGAGGAUCACCCAUGUAACAUUGUGCAGAAGGGAGGAUCCACG	–	–	8.45	4.93
UGCUGGUGACAGCAUCCAUCAAAACAUGAGGAUCACCCAUGUAGAAGGCUGUACGGUUACCGUACAGAGGAUAUACAAUGAUGU	13.2	23.6	–	–
UGCUUCGUGUAAGGAUAUGCAGCCGUUUCGGCUGCAGAAGGUACUAUAAUACAUGAGGAUCACCCAUGUCUCUCGCUUUGCGGG	–	–	63.6	29.4
UGGACCGAGCUGUCGGUUGACUCUUAGGAUAUGACAUGAGGAUCACCCAUGUGGGAUCUAAAUUGUCAGAAGGAGGGUUCUGGG	283	51.4	–	–
UGGAUAGGAAAAUUUGUCCAUUGUACAGAAGGCCAACAUGAGGAUCACCCAUGUAAGAAAAGGAUGGAGGAUAUGUAUAGGGCC	–	–	64.5	20.9
UGGAUCAUCGGAGGAUAUCAUGUAGAUACAUGAGGAUCACCCAUGUCGUACGAGAGUACGGAGAUUGAGAAGGCCGAUGAUCCU	–	–	31.6	14.8
UGGAUCAUCGGAGGAUAUCAUGUGUAAACAUGAGGAUCACCCAUGUCGUACGAGAGUACGGAGAUUGAGAAGGCCGAUGAUCCU	–	–	85.4	16.4
UGGCUACAUGAGGAUCACCCAUGUCAGGAUAUGCCGUCGGAUUGCCUUCGUCGUUCGGGUAGAAGGGACUGCGG	24.6	24.1	–	–
UGGCUACAUGAGGAUCACCCAUGUCAGGAUAUGCCGUUGAAUUGACAUCAACGUACGGGUAGAAGGGACUGCGU	39.5	38.8	–	–
UGGGUAAAUGUAGGAUAUCCAUAAUAAUAAUAAGGAGAAGGACAUGAGGAUCACCCAUGUACAGGGAAUUACCCAUUUCCUCUC	1340	1170	–	–
UGGUACAUCAUAGGAUAUCGUGUGUAAACAUGAGGAUCACCCAUGUCAUACGAGAGUAUGUCGAUCGAGAAGGGUGAUGUACCU	–	–	75.2	25.8
